What all share (type): functional, cell-based
For one assay, the system named is P388. The assay is described as follows: Cytotoxicity against mouse P388 cells by MTT assay. The procedure, abridged:
(§1)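 MTT read-out on HL-60 and P-388 cell lines, with adriamycin as the positive control. IC50 values are means of three independent experiments.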

In the next assay the test system is A549. The assay is described as follows: Cytotoxicity against human A549 cells by SRB assay. The procedure, abridged: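 SRB staining assay on A-549 cells, run alongside an adriamycin positive control. IC50 values are means of three independent experiments.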
A general note: Sulforhodamine B stains cellular protein and so reports cell mass.

Another assay deals with HL-60. Put plainly: Cytotoxicity against human HL60 cells by MTT assay. The procedure, abridged: as §1
Background: Tetrazolium dyes change colour on reduction, which living cells bring about.

pIC50: −log10 of the molar value.

Take `COc1cc(-c2ccccc2)c(OC)c(O)c1-c1ccc(O)c(O)c1`: the pIC50 in the assay on P388 was 5.57; in the assay on A549 it was 4.39; in the assay on HL-60 it was 5.00.

For the molecule `COc1cc(-c2ccc(O)cc2)c(OC)c(O)c1-c1ccc(O)c(O)c1`, the pIC50 in the assay on P388 was 4.55; with A549, 4.46; in the assay on HL-60, 5.01.

Turning to `COc1cc(-c2ccc(O)c(O)c2)c(OC)c(O)c1-c1ccc(O)c(O)c1`, the pIC50 with P388 was 5.04; in the assay on A549 it was 4.84; in the assay with HL-60, 4.96.

On to `COc1c(-c2ccc(O)cc2)cc(OC)c2c1oc1cc(O)c(O)cc12` [CANDIDUSIN A], for which the negative logarithm of the IC50 (pIC50) in the assay on P388 was 4.33; in the assay with A549, 4.71; in the assay with HL-60, 4.11.

With `COc1ccc(-c2cc(OC)c3c(oc4cc(O)c(O)cc43)c2OC)cc1` [CANDIDUSIN C], the pIC50 was 4.01 in the assay with P388, 4.08 in the assay on A549 and 4.78 with HL-60.

As for `COc1c(-c2ccc(O)c(CC=C(C)C)c2)cc(OC)c2c1oc1cc(O)c(O)cc12` [PRENYLCANDIDUSIN A], the figures for the negative logarithm of the IC50 (pIC50) in the assay on P388, with A549 and with HL-60 were 4.78, 4.27 and 4.93, respectively.

Consider `COc1cc2oc3c(OC)c(-c4ccc(O)c(CC=C(C)C)c4)cc(OC)c3c2cc1OC` [PRENYLCANDIDUSIN B], for which the pIC50 with P388 is 5.80; with A549 it was 5.06; in the assay with HL-60, 4.12.

For the molecule `COc1cc2oc3c(OC)c(-c4ccc(O)c(CC=C(C)C)c4)cc(OC)c3c2cc1O` [PRENYLCANDIDUSIN C], the figures for the pIC50 in the assay on P388, with A549 and with HL-60 were 4.12, 4.91 and 4.99, respectively.

With `COc1cc(-c2ccc(O)c(CC=C(C)C)c2)c(OC)c(O)c1-c1ccc(O)c(O)c1` [PRENYLTERPHENYLLIN A], the figures for the negative-log IC50 (pIC50) in the assay on P388, in the assay with A549 and in the assay on HL-60 were 4.96, 5.08 and 5.82, respectively.

As to `COc1cc(-c2ccc(O)c(CC=C(C)C)c2)c(OC)c(O)c1-c1ccc(O)cc1` [PRENYLTERPHENYLLIN B], the pIC50 with P388 was 4.90; in the assay on A549 it was below 4.00; with HL-60, 4.41.

Take `COc1cc(-c2ccc(O)cc2)c(OC)c(O)c1-c1cc(O)c(O)c(CC=C(C)C)c1` [PRENYLTERPHENYLLIN C]: the pIC50 in the assay with P388 is 4.06; in the assay on A549, below 4.00; in the assay on HL-60, 4.55.

In the case of `COc1cc(-c2ccc(O)cc2)c(OC)c(O)c1-c1ccc(O)c(CC=C(C)C)c1` [PRENYLTERPHENYLLIN], the pIC50 in the assay on P388 is 5.70; in the assay with A549, 5.44; with HL-60, 5.56.

For the molecule `COc1cc(-c2ccc(O)cc2)c(OC)c(O)c1-c1ccc(O)cc1` [TERPHENYLLIN], the pIC50 in the assay with P388 is 4.75; in the assay on A549 it was 4.91; in the assay on HL-60, 4.96.

As a reminder, the pIC50 is the negative decadic logarithm of the IC50, by convention in mol/L. Read a high pIC50 as a low IC50.

The values above are taken from ChEMBL document CHEMBL1795281, “Prenylated Polyhydroxy-p-terphenyls from Aspergillus taichungensis ZHN-7-07” (J Nat Prod, 2011).
